Experimental data as given in the RNAGym collection of RNA variant scans (doi:10.1126/science.aae0568).
Fewer inactive variants are shown than the library holds.

B1: tRNA (parent)
chain: GUUCCGUUGGCGUAAUGGUAACGCGUCUCCCUCCUAAGGAGAAGACUGCGGGUUCGAGUCCCGUACGGAACG

Variants of: B1
Assay: yeast fitness relative to wild type (ratio to wild type); higher = fitter; tRNA-Arg(CCU), competitive growth, 37 C, YPD
How it was run: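 Variants of the tRNA-Arg(CCU) gene were chemically synthesised with a 3% per-site mutation rate across 69 sites and placed at the native genomic locus in Saccharomyces cerevisiae. Six parallel replicates of the pooled strains were competed in YPD at 37°C for 24 hours, and gene amplicons from the start and end populations were read by 100-nucleotide paired-end sequencing. Darwinian fitness relative to wild type was derived from changes in genotype frequencies. Genotypes required ≥ 100 starting reads, and estimates < 0.5 were set to 0.5.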

Row | Variant | yeast fitness
1 | U3A G67A | 0.684
2 | C11G C29U C34U G51C C66U | ≤ 0.5
3 | C11A A40C | 0.708
4 | U8A G12A A14C C60U G67C | ≤ 0.5
5 | A40C G48C | 0.684
6 | G17C A37U A69C | ≤ 0.5
7 | G18A G25A C46U C55A | ≤ 0.5
8 | A21U G68U | 0.752
9 | C5U A45C G56A | 0.801
10 | C4A C27A C62A | ≤ 0.5
11 | G10A A42C A43C A70U | ≤ 0.5
12 | U3A C22U C24A C27U A43C | 0.522
13 | C5A C46A | 0.97
14 | G9C G25C C66U A70C | 0.55
15 | C27U A57G C60U | ≤ 0.5
16 | A14U A43G | 0.537
17 | U7G U28C | 0.808
18 | A40U G44A | 0.981
19 | G10A A36C C62G | ≤ 0.5
20 | C4U C34G A37C | 0.539
21 | G10C A36U | 0.539
22 | U7A A36C | 0.512
23 | U3C U13G | 1.04
24 | G12C G63C | 0.699

Row | Variant | yeast fitness
25 | A21C C29G | 0.622
26 | A21U G67C | 0.645
27 | G9A C30A A65C | 0.664
28 | U3C G25U U64G | ≤ 0.5
29 | A14G C30U G39A C60G | ≤ 0.5
30 | G10C G25C C55A | 0.545
31 | U2G C5U A15U G17A U47G C49G C60G A70U | ≤ 0.5
32 | G51C G56A | 0.698
33 | A21U C22U G48C A65G C66U | ≤ 0.5
34 | C4A U19G C30G | ≤ 0.5
35 | U2C U19C A37G C49A C66G | ≤ 0.5
36 | U2A U47G | 0.583
37 | C22A C29G G58A G67C | ≤ 0.5
38 | U8A C29U C34U G58C | ≤ 0.5
39 | U7A U8G A69C | ≤ 0.5
40 | C22A U26A | 0.949
41 | C4G G39C A45G A57C A65U C66U | 0.796
42 | U7A C11G A36U A57C | ≤ 0.5
43 | U2G C31A G56U G67A | ≤ 0.5
44 | G10A G23C C33G C55G | ≤ 0.5
45 | U3A A65G G68A A70U | 0.556
46 | A37G U59A | 0.663
47 | C5A A20C U64A G67A | ≤ 0.5
48 | C4G A14C G25C U32C A45U A57U | ≤ 0.5

Row | Variant | yeast fitness
49 | A21G G23A C66G | ≤ 0.5
50 | A15G C49G C55G | 0.577
51 | A15U A57C | 0.637
52 | A15U C34U A57U C60U | 0.725
53 | U3A G41C G63C A65U | ≤ 0.5
54 | U2C G6C A65U G67A | ≤ 0.5
55 | U26A G48A C49G A70U | ≤ 0.5
56 | G44C G50C A57G A65C | 0.561
57 | U3C A20U C30U A37G | 0.633
58 | C11G A15C G48C C55G G67C A70U | ≤ 0.5
59 | C5G C22A A37G G50C | 0.55
60 | A20C C24G C33G A42U A57C G67C | 0.645
61 | U8C C22A C33G G39C C46U C66U | 0.536
62 | C27A C46A A69G | 0.582
63 | C11G C60G A65C | ≤ 0.5
64 | C33A A37C C61U C62A | 0.635
65 | G12A U35C G41A G51C | ≤ 0.5
66 | C29G C30G A36G A65C | 0.505
67 | U3G C5G A20C C61U | ≤ 0.5
68 | U2C C11A A69U | ≤ 0.5
69 | G10C A43C U47C C55U A69C | ≤ 0.5
70 | G10C U13A C31A | 0.594
71 | C5G G17A U26C A70C | ≤ 0.5
72 | C5G C11U C29A | 0.53

Row | Variant | yeast fitness
73 | C5U A14G G50C C55U A57G | 0.675
74 | G38A A57U | 0.772
75 | C11U U19G C34U G56A | ≤ 0.5
76 | U13A C29G C30G C49A G56C C61U | 0.635
77 | C11U A15C A36C A37U | ≤ 0.5
78 | C5G C34U C66U | ≤ 0.5
79 | U8A C29A A43G A57U | ≤ 0.5
80 | U13A G23C C27G U53C C61A | 0.509
81 | A15C G23C C60U A69G | ≤ 0.5
82 | C5G C30G C31A G50A U54C U59A | 0.596
83 | C4G A14G C27U A42U | ≤ 0.5
84 | C34G U54A U59C A65G A70G | 0.84
85 | A21C G25C | 0.896
86 | A36U G44C A45U C62U G68A | 0.789
87 | C4A C24U C46U C55A C66U | ≤ 0.5
88 | C22A C31G C46A C49U U54C G68A | 0.581
89 | C5G C31A A45C | ≤ 0.5
90 | U26G C33G G50C | ≤ 0.5
91 | G9C U53A C66U | ≤ 0.5
92 | C11A C34G U35G G39A | ≤ 0.5
93 | U2A C5G G25A C66U | 0.532
94 | A21C U53G | 0.567
95 | A40G G44A A70G | 0.567
96 | G39A A45C | 1.03

Row | Variant | yeast fitness
97 | U2C C27G G51A | ≤ 0.5
98 | C4A C30A A40G G48A | ≤ 0.5
99 | C5U G17C C24G G38C G51C U59G | ≤ 0.5
100 | C31G A36C C61U | ≤ 0.5
101 | U8G C29G A40U C61U A69C | 0.648
102 | A15C A20G A70C | 0.6
103 | A15U A21C C29U C30A G38A | ≤ 0.5
104 | C31U A43C U54C | 0.596
105 | C5G C27G C33U G56A A69U | 0.52
106 | C27U A45G U64A | 0.553
107 | C5U C55G C66U A69U | ≤ 0.5
108 | U26A G68C A69G | 0.572
109 | U2C C22G | 0.878
110 | C5G C33A A36C C66U | ≤ 0.5
111 | G39C G51C | 0.568
112 | G10A U53A A65G | ≤ 0.5
113 | A45G U47C G48C U59A | 0.576
114 | A14U U16A C22U C24A G67A A69C | 0.67
115 | C4G G12C U35A C49G C66U | 0.658
116 | C4U A21G C49U | 1.01
117 | C5U U19C C24A U28A | ≤ 0.5
118 | C24U A37G A70U | 0.536
119 | G25A U32C | 0.832
120 | G10A U13G C22G C46G | ≤ 0.5

Row | Variant | yeast fitness
121 | U2G U32C C33G C62U | 0.535
122 | C4U C11U C30G G68C | 0.593
123 | C33U A36U A43C A69C | 0.674
124 | C5U U13A A15G A20G C22G C46G G51A | ≤ 0.5
125 | U26C C61U | 0.956
126 | C11G U16C C27G | ≤ 0.5
127 | A45U G48A C66G | ≤ 0.5
128 | A14U C24G U54G | ≤ 0.5
129 | C5U U13C C22G C29A A45U | ≤ 0.5
130 | G48C C49A U53A G56A G58C G68C | ≤ 0.5
131 | U2A C5G A40G A45C | ≤ 0.5
132 | C4G A20C U26G C33U G44C U59A | ≤ 0.5
133 | G9A G51C | 0.539
134 | C24U C34U C66U | 0.58
135 | U13G C22U C30A | 0.598
136 | C4U C31G C46U | 0.921
137 | C5G C46G A65G | 0.594
138 | C11G G39C | 0.6
139 | G9A C24G G39C G56C | ≤ 0.5
140 | A43G U53C C55U | 0.561
141 | C11U C31U U35C A69U | ≤ 0.5
142 | G9C U16G C31A C60A | ≤ 0.5
143 | A21C U32C A40G G68A | ≤ 0.5
144 | C30A A42U | 0.753

Row | Variant | yeast fitness
145 | U2C G58C | 1.05
146 | C5A C30U | 0.693
147 | G9C A21G G44C U47C A70U | ≤ 0.5
148 | C30A C46A A57G C60A | ≤ 0.5
149 | C33G A40G A42C C66U | ≤ 0.5
150 | A57U U59A A65C | ≤ 0.5
151 | C29A A57G | 0.646
152 | U7G G41A | 0.776
153 | A21C U26G | 0.642
154 | C46U G50C | 0.819
155 | C4A U19A C27U G67A | 0.573
156 | A14G U26G A43C G68A | ≤ 0.5
157 | U16G C31G C55U C61A C66U | ≤ 0.5
158 | A21C C34U | 0.536
159 | C34U A36G C55G A57U G67A | 0.568
160 | U2C C30G C49A | ≤ 0.5
161 | U7A G56A | 0.673
162 | C5U U16A C24U C66G | ≤ 0.5
163 | C29U C33U U54A | ≤ 0.5
164 | C34A U47A C61A | ≤ 0.5
165 | U2G A40U C49A | 0.547
166 | C5U C34A A57G | ≤ 0.5
167 | C5U C22G C46A C60G | ≤ 0.5
